In test [1] the target is T1, Angiotensin-converting enzyme (Rattus norvegicus) (UniProt P47820).
T1 sequence (whole entry): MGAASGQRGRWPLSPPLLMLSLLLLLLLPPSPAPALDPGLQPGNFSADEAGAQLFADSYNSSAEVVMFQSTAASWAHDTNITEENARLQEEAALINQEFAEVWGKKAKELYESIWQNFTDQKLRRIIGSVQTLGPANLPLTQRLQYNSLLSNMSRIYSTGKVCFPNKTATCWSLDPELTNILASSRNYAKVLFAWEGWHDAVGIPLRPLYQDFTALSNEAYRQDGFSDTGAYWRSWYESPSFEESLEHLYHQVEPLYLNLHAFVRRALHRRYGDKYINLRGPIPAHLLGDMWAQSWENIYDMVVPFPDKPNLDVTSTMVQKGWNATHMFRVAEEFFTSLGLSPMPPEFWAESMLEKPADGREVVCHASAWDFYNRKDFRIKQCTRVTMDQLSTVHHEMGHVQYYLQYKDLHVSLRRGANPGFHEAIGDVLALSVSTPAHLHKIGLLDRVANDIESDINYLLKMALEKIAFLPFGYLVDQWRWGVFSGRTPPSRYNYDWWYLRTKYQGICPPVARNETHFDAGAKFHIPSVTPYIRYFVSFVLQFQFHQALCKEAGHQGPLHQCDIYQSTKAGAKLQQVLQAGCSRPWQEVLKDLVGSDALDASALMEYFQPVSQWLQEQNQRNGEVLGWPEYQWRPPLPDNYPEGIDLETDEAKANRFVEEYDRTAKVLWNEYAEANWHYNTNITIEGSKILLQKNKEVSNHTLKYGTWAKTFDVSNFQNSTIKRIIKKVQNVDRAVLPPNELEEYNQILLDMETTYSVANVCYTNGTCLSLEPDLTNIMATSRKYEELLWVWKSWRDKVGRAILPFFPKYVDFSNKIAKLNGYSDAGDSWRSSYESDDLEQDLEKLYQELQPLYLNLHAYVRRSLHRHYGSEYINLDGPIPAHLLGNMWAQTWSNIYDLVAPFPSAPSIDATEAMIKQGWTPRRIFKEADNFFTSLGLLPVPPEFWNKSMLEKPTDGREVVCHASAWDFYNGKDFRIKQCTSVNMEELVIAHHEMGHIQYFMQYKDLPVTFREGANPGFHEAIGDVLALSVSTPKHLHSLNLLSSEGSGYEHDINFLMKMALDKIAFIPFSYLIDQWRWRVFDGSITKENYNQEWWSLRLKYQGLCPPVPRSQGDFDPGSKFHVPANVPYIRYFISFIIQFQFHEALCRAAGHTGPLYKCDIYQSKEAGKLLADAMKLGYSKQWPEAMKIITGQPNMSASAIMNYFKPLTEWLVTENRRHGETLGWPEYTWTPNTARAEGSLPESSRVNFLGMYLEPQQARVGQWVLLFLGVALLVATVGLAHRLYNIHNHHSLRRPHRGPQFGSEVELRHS
The test is described as follows: Compound was tested for plasma inhibition of Angiotensin I converting enzyme activity in the conscious rat. Expressed as Inhibition of AI pressor response at 4 hr at a dose of 13.4 mg/kg po. Details: dose 13.4 mg/kg. The format is organism-based. In outline: (§1)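 Male conscious normotensive Sprague-Dawley rats (275-390 g), prepared under methohexital sodium (75 mg/kg ip) with femoral arterial and venous catheters. The next day, pressor responses to three angiotensin-I challenges (300 ng/kg iv) were recorded. Compound was then given orally and angiotensin-I challenges were repeated at set times. Percent inhibition is relative to the mean of the three baseline responses.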

The target in test [2] is T1, Angiotensin-converting enzyme (Rattus norvegicus). Briefly: Compound was tested for plasma inhibition of Angiotensin I converting enzyme activity in the conscious rat. Expressed as Inhibition of AI pressor response at 6 hr at a dose of 13.4 mg/kg po. It counts as organism-based. Details: dose 13.4 mg/kg. In outline:
as §1

Test [3] shares this target. Briefly: Compound was tested for plasma inhibition of Angiotensin I converting enzyme activity in the conscious rat. Expressed as Inhibition of AI pressor response at 1 hr at a dose of 13.4 mg/kg po. It counts as organism-based. Also on record: dose 13.4 mg/kg. In outline:
(§2)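 Male conscious normotensive Sprague-Dawley rats (275-390 g), given femoral arterial and venous catheters under methohexital sodium (75 mg/kg ip) anesthesia. Next day, pressor responses to three angiotensin-I challenges (300 ng/kg iv) recorded by direct arterial pressure. Compound then dosed orally, and AI challenge repeated at set times. Each post-dose response compared with the mean of the three baseline responses, giving % inhibition.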

For test [4] the target is unchanged. The test is described as follows: Compound was tested for plasma inhibition of Angiotensin I converting enzyme activity in the conscious rat. Expressed as Inhibition of AI pressor response at 2 hr at a dose of 13.4 mg/kg po. It counts as organism-based. Details: dose 13.4 mg/kg. The method in brief: as §2
The target is the same in test [5]. The test is described as follows: Compound was tested for plasma inhibition of Angiotensin I converting enzyme activity in the conscious rat. Expressed as Inhibition of AI pressor response at 6 hr at a dose of 12.8 mg/kg po. It counts as organism-based. Details: dose 12.8 mg/kg. In outline: as §1
Test [6] has the same target. The test is described as follows: Compound was tested for plasma inhibition of Angiotensin I converting enzyme activity in the conscious rat. Expressed as Inhibition of AI pressor response at 2 hr at a dose of 12.8 mg/kg po. The format is organism-based. Also on record: dose 12.8 mg/kg. In outline:
as §2

Test [7] has the same target. The test is described as follows: Compound was tested for plasma inhibition of Angiotensin I converting enzyme activity in the conscious rat. Expressed as Inhibition of AI pressor response at 1 hr at a dose of 12.8 mg/kg po. Details: dose 12.8 mg/kg. It counts as organism-based. In outline: as §2
For test [8] the target is unchanged. Briefly: Compound was tested for plasma inhibition of Angiotensin I converting enzymeb activity in the conscious rat. Expressed as Inhibition of AI pressor response at 4 hr at a dose of 12.8 mg/kg po. Details: dose 12.8 mg/kg. The format is organism-based. The method in brief: as §1
Test [9] shares this target. The test is described as follows: Compound was tested for plasma inhibition of Angiotensin I converting enzyme activity in the conscious rat. Expressed as Inhibition of AI pressor response at 1 hr at a dose of 13.8 mg/kg po. It counts as organism-based. Also on record: dose 13.8 mg/kg. The method in brief: as §2
For test [10] the target is unchanged. Briefly: Compound was tested for plasma inhibition of Angiotensin I converting enzyme activity in the conscious rat. Expressed as Inhibition of AI pressor response at 2 hr at a dose of 13.8 mg/kg po. The format is organism-based. Also on record: dose 13.8 mg/kg. The method in brief: as §2
The target is the same in test [11]. The test is described as follows: Compound was tested for plasma inhibition of Angiotensin I converting enzyme activity in the conscious rat. Expressed as Inhibition of AI pressor response at 4 hr at a dose of 13.8 mg/kg po. It counts as organism-based. Also on record: dose 13.8 mg/kg. In outline: as §1
Test [12] shares this target. Briefly: Compound was tested for plasma inhibition of Angiotensin I converting enzyme activity in the conscious rat. Expressed as Inhibition of AI pressor response at 6 hr at a dose of 13.8 mg/kg po. The format is organism-based. Details: dose 13.8 mg/kg. The method in brief:
as §1

Test [13] shares this target. The test is described as follows: Compound was tested for plasma inhibition of Angiotensin I converting enzyme activity in the conscious rat. Expressed as Inhibition of AI pressor response at 4 hr at a dose of 12.3 mg/kg po. The format is organism-based. Also on record: dose 12.3 mg/kg. The method in brief: as §2
For test [14] the target is unchanged. Briefly: Compound was tested for plasma inhibition of Angiotensin I converting enzyme activity in the conscious rat. Expressed as Inhibition of AI pressor response at 1 hr at a dose of 12.3 mg/kg po. The format is organism-based. Details: dose 12.3 mg/kg. In outline: as §2
Test [15] shares this target. Briefly: Compound was tested for plasma inhibition of Angiotensin I converting enzyme activity in the conscious rat. Expressed as Inhibition of AI pressor response at 2 hr at a dose of 12.3 mg/kg po. Also on record: dose 12.3 mg/kg. It counts as organism-based. The method in brief:
as §2

Test [16] shares this target. The test is described as follows: Compound was tested for plasma inhibition of Angiotensin I converting enzyme activity in the conscious rat. Expressed as Inhibition of AI pressor response at 6 hr at a dose of 12.3 mg/kg po. The format is organism-based. Also on record: dose 12.3 mg/kg. In outline:
as §1

Test [17] has the same target. The test is described as follows: Compound was tested for plasma inhibition of Angiotensin I converting enzyme activity in the conscious rat. Expressed as Inhibition of AI pressor response at 6 hr at a dose of 14.3 mg/kg po. Also on record: dose 14.3 mg/kg. It counts as organism-based. The method in brief:
as §1

The test system of test [18] is Rattus norvegicus. The test is described as follows: Plasma ANF Concentration in the Conscious Rat at a dose of 14.3(po)mg/kg at 1 h. It counts as functional. In outline:
(§3)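 Male Sprague-Dawley rats (275-390 g), catheterized in femoral artery and vein under ketamine (150 mg/kg)/acepromazine, tethered and recovered 24 h, studied conscious. Continuous iv rat ANF(99-126) infusion at 450 ng/kg/min for 5 h; baseline blood at 60 min, then oral dosing, sampling at 30-240 min.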

For test [19], the target named is T1, Angiotensin-converting enzyme (Rattus norvegicus). Briefly: Compound was tested for plasma inhibition of Angiotensin I converting enzyme activity in the conscious rat. Expressed as Inhibition of AI pressor response at 1 hr at a dose of 14.3 mg/kg po. The format is organism-based. Details: dose 14.3 mg/kg. In outline:
as §2

The test system of test [20] is Rattus norvegicus. Briefly: Plasma ANF Concentration in the Conscious Rat at a dose of 14.3(po)mg/kg at 2 h. The format is functional. The method in brief: as §3
In test [21] the target is T1, Angiotensin-converting enzyme (Rattus norvegicus). The test is described as follows: Compound was tested for plasma inhibition of Angiotensin I converting enzyme activity in the conscious rat. Expressed as Inhibition of AI pressor response at 4 hr at a dose of 14.3 mg/kg po. It counts as organism-based. Also on record: dose 14.3 mg/kg. The method in brief: as §1
For test [22] the target is unchanged. Briefly: Compound was tested for plasma inhibition of Angiotensin I converting enzyme activity in the conscious rat. Expressed as Inhibition of AI pressor response at 2 hr at a dose of 14.3 mg/kg po. It counts as organism-based. Also on record: dose 14.3 mg/kg. In outline: as §2
The subject of test [23] is Rattus norvegicus. The test is described as follows: Plasma ANF Concentration in the Conscious Rat at a dose of 14.3(po)mg/kg at 4 h. The format is functional. The method in brief:
as §3

The test system of test [24] is Rattus norvegicus. The test is described as follows: Plasma ANF Concentration in the Conscious Rat at a dose of 14.3(po)mg/kg at 0.5 h. It counts as functional. In outline: as §3

The values below come from ChEMBL document CHEMBL1129264, “Mercaptoacyl dipeptides as orally active dual inhibitors of angiotensin-converting enzyme and neutral endopeptidase” (1996).

What is called inhibition is the drop in the measured response relative to a control, in per cent. Turning to `CCOC(=O)[C@H](Cc1ccc(OC(=O)C(C)C)cc1)NC(=O)C1(NC(=O)[C@H](SC(C)=O)C(C)C)CCCC1`, the inhibition in [1] stood at 63%; in [2], 46%; in test [3], 73%; in [4], 75%.

For `CCCCOC(=O)[C@H](Cc1ccc(O)cc1)NC(=O)C1(NC(=O)[C@H](SC(=O)CC)C(C)C)CCCC1`, the inhibition in test [5] came to 39%; in test [6] it was 71%; in test [7] it was 47%; in [8] it was 56%.

For the compound `CCOC(=O)[C@H](Cc1ccc(O)cc1)NC(=O)C1(NC(=O)[C@H](SC(=O)CN2CCOCC2)C(C)C)CCCC1`, the inhibition in test [9] turned out to be 54%; in test [10] it was 60%; in test [11], 40%; in [12], 28%.

For the compound `CCCOc1ccc(C[C@H](NC(=O)C2(NC(=O)[C@H](SC(C)=O)C(C)C)CCCC2)C(=O)OCC)cc1`, the inhibition stood at 72% in [13], 90% in test [14], 80% in [15] and 68% in test [16].

As for `CCOC(=O)[C@H](Cc1ccc(OC(=O)c2ccncc2)cc1)NC(=O)C1(NC(=O)[C@H](SC(C)=O)C(C)C)CCCC1`, the inhibition was found to be 55% in test [17], 79% in test [19], 70% in test [21] and 75% in test [22]. Further, the Control came out at 193% with Rattus norvegicus [18], 183% in the test on Rattus norvegicus [20], 159% with Rattus norvegicus [23] and 165% with Rattus norvegicus [24].
